Among the data in the RNAGym collection of RNA variant scans (doi:10.1126/science.aae0568) are yeast fitness values, retold here.

Fewer inactive variants are shown than the library holds.

First the molecules themselves.
B1: tRNA (parent)
chain: GUUCCGUUGGCGUAAUGGUAACGCGUCUCCCUCCUAAGGAGAAGACUGCGGGUUCGAGUCCCGUACGGAACG

In this data set the parent is B1. Kind of data set: yeast fitness relative to wild type (ratio to wild type); higher = fitter; tRNA-Arg(CCU), competitive growth, 37 C, YPD. Put shortly:
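Changes in genotype frequencies gave Darwinian fitness relative to wild type. Frequencies were read by 100-nucleotide paired-end sequencing of gene amplicons before and after pooled Saccharomyces cerevisiae strains, carrying tRNA-Arg(CCU) gene variants at the native locus, were competed in YPD at 37°C for 24 hours in six replicates. A genotype was kept only with ≥ 100 starting reads, and estimates < 0.5 were set to 0.5.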
Take G48C C49A U53A G56A G58C: the yeast fitness stood at 0.611. As for C49U G51C G68A, the yeast fitness is not above 0.5. Under C46U U53C A70U stands 0.608; under C49U G52C A57C G63C, not above 0.5.

Consider G48A U53C C60A, for which the yeast fitness was not above 0.5. The result for C49A U53A U59C C61A reads not above 0.5; that for U47C C55A, 0.699; that for U47C C55U, 0.796.

In the case of U47C C55G, the yeast fitness stood at 0.733.

For G48C C55G, the yeast fitness turned out to be 0.78. The result for G48C C55A reads 0.703; that for G48C C55U, 0.668. As for G50A C62A G68A, the yeast fitness is not above 0.5. As for C49G U54G, the yeast fitness came to 0.625.

Consider C49G U54A, for which the yeast fitness is 0.637. Under G48A A57U A65U C66A stands not above 0.5; under C49U A69U A70G, 0.687; under C49U U59A A65U, not above 0.5. The result for C49U G68C A69U reads 0.569.

Consider G48C U59A C66U, for which the yeast fitness amounted to 0.679. As for G48C C49U A70U, the yeast fitness turned out to be 0.724.

Regarding C49U G67A A69U, the yeast fitness was not above 0.5.

As for C49G G56A, the yeast fitness turned out to be 0.838. Turning to U47G C60G C62A A65G, the yeast fitness is not above 0.5.

C49U C62G G68C: the yeast fitness was found to be 0.536. With G48A G50A A70U, the yeast fitness is 0.812.

As to U47A G56A, the yeast fitness is 0.964. Under U47G A57G stands 0.7. Under U47G A57U stands not above 0.5; under C49G U53C C55A G63A, not above 0.5.

Consider C49G C55U, for which the yeast fitness was 0.692. The result for G48A G68U A70C reads 0.809; that for G48C G51C U53A C66A, not above 0.5; that for C49U C61G, 0.689. The result for G48A C49U reads 0.97; that for G48A G67U, 0.9; that for G48C C49G, 0.621. Under G48A C60U A65U stands 0.726.

As for C49U G67A, the yeast fitness stood at 0.879. G48A G56C C62U: the yeast fitness was 0.65. In the case of U47C G58A, the yeast fitness amounted to 0.986. With U47G C49U, the yeast fitness is 0.682.

With U47G C49A, the yeast fitness is 0.68. As for C49U U64C, the yeast fitness turned out to be 0.921. The result for C49U U64A reads 0.753.

U47C A57G: the yeast fitness came out at 0.921.

Take C49G C60A: the yeast fitness came to 0.696. Take C49G C60G: the yeast fitness came to 0.64.

For U47G C66U, the yeast fitness was 0.691.

As to U47G C66G, the yeast fitness came out at 0.517. Turning to U47C C61U, the yeast fitness turned out to be 0.888.

As for C49G U59C, the yeast fitness amounted to 0.761. Under C49G U59A stands 0.785.

U47C C62U: the yeast fitness was determined as 0.944. For C49G G56C A70U, the yeast fitness was found to be 0.55. Under U47C U59A A65C A70C stands not above 0.5; under G48A C66A, 0.929; under U47C G52A G63A, not above 0.5. The result for U47A G48C G51A C61A reads not above 0.5. The result for C49U G51A A69C reads 0.61.

As for U47A G48C, the yeast fitness was 0.82. Turning to G50A C62U, the yeast fitness came to 1.

Consider G50A C62G, for which the yeast fitness was found to be 1.03. Turning to G48A C61U A70C, the yeast fitness was 0.989.

C49U U54C C66G: the yeast fitness is not above 0.5. Under C49G G67C stands 0.84; under C49U C55U G58A, not above 0.5; under C49A G51C, 0.589. For C49A C66U, the yeast fitness is 0.641. Under C49G G52A A69U stands 0.542; under C49U G56U, 0.677. The result for C49U G56C reads 0.58. The result for C49U G56A reads 1.03; that for G48C U59A, 0.785.

Consider C49U C60G, for which the yeast fitness stood at 0.609. In the case of C49U C60A, the yeast fitness was 0.668. On to C49U C62U G67A, for which the yeast fitness was 0.573. For the variant G48C G52C A57C G58A A70G, the yeast fitness is not above 0.5. Consider G48C C66U, for which the yeast fitness was found to be 0.932.

As to C46U U54C A57G, the yeast fitness is 0.622. For the variant G48A A69C, the yeast fitness is 0.96. The result for C49G G50A A57C reads not above 0.5; that for C46U U54C A70U, 0.804; that for C49U A57C, 0.78. Under G50A C55A stands 0.702; under C49G C60U A69G, not above 0.5. The result for C49A G67A reads 0.579; that for G48A A70G, 1.12; that for G50A C62A C66G, not above 0.5. Regarding G48C G51C U59A, the yeast fitness was not above 0.5. For the variant U47G C62G A69U, the yeast fitness amounted to 0.545. Under U47G C62G A69C stands 0.508.

In the case of C49G G52A, the yeast fitness came out at 0.898. As for G50A A70G, the yeast fitness was 1.06.

Take G50A A70U: the yeast fitness stood at 0.805. The result for C49G U54A G68U A69U reads 0.566; that for G48A C55A G58C, 0.516. Take C49U A69C: the yeast fitness was 1.01.

Turning to C49U U59G, the yeast fitness is 0.904. The result for C49U U59A reads 0.852. With C49A A57G, the yeast fitness is 0.835. Under C49A A57C stands 0.573; under C49A U54C, 0.674; under C49A U54A, 0.538. As to C49A U54G, the yeast fitness was 0.584.

Take U47C C66U A70U: the yeast fitness was 0.548. In the case of U47C G50A, the yeast fitness worked out at 0.99. As for U47C A65U, the yeast fitness was determined as 0.998.

Take G48A C60U: the yeast fitness was found to be 0.847.

In the case of G48A C60A, the yeast fitness is 0.695. G48A G58C C66U: the yeast fitness is 0.714. Under U47C U59A G63C stands 0.58; under C49U C55A C62U, 0.699. The result for C49G G50A U59G reads not above 0.5; that for U47G U59A C66A A70C, not above 0.5.

On to U47G G50C, for which the yeast fitness is not above 0.5. For G48A C61A A65C, the yeast fitness is not above 0.5.

For the variant U47C G58A G67A, the yeast fitness was 0.584.

For C49U A65U A70U, the yeast fitness amounted to 0.657.

Take G48A G56A: the yeast fitness was determined as 1.02. The result for G48A C66G A70G reads 0.632. Regarding G48A G51C C60A U64C, the yeast fitness amounted to 0.853. Turning to G48A C55G C62U, the yeast fitness was not above 0.5.

As to G50A A65U, the yeast fitness is 0.703.

On to G48A C66A G67A, for which the yeast fitness is not above 0.5. In the case of U47G C60U, the yeast fitness was 0.548. The result for U47G C60G reads 0.675; that for G48A C55U C60G, 0.727; that for G48C A57G A69U, 0.562. For the variant C49U U53C, the yeast fitness is 0.691. On to C49U C55A C66U, for which the yeast fitness was determined as 0.514. As for U47C C66U A69C, the yeast fitness is 0.675. Under C46U U59A stands 0.877; under C49U G51C, 0.756. Under C49U G51A stands 0.737; under G48A A65C, 0.901. Under G48A C55U A69U stands 0.522. As to U47G G56A, the yeast fitness is 0.646.

As to C46U U59G C60A G63C A69U, the yeast fitness came out at 0.632.

On to C49U A65G, for which the yeast fitness was determined as 0.942. For the variant C49U A57U G67C, the yeast fitness is not above 0.5. Under C49U A70U stands 1.

Turning to U47C G63C, the yeast fitness came to 0.769. The result for G48C C49U C60A A65U reads not above 0.5; that for G48A G50U U54G A70U, not above 0.5. Consider C46U U59C C62G A65U, for which the yeast fitness is 0.557. The result for G48C C60G reads 0.719. The result for C49G A57G C61U reads 0.584; that for G50A C66U, 0.783; that for G50A C66A, 0.516. Under C49G G63A C66U stands 0.524; under C49U G58C, 1; under U47C A57G A69U, 0.569. In the case of G48C U53A C61U, the yeast fitness came out at 0.517. Under C49U U59A C61A stands not above 0.5; under C49G C62U, 0.79; under C49U G56C A70C, not above 0.5.

Consider G48A G50C, for which the yeast fitness was found to be 1.07. G48A G52C A57C: the yeast fitness was 0.622.

For G48C U54A, the yeast fitness was determined as 0.679. Turning to G48C U54C, the yeast fitness was determined as 0.973.

Regarding U47C G58C A65C, the yeast fitness came to 0.614.

As to G48A G51C G67C, the yeast fitness was not above 0.5. On to G50A G52A, for which the yeast fitness was found to be 0.688. Take G48C A69C: the yeast fitness was 1.05. The result for G48A C61G A70C reads 0.531; that for C49U G51C C55A, 0.618.
